Test results as given in ChEMBL document CHEMBL4020827, “Targeting Multiple Effector Pathways in Pancreatic Ductal Adenocarcinoma with a G-Quadruplex-Binding Small Molecule” (J Med Chem, 2018).

Tests used:
Mus musculus = experiment: Toxicity in CD-1 nude mouse xenografted with human MIAPaCa2 cells assessed as change in tumor ulceration at 15 mg/kg, iv administered twice weekly for 4 weeks measured for 40 days; type: organism-based; settings: in vivo, 960 h
MIA PaCa-2 [1] = experiment: Effect on RPTOR gene expression in human MIAPaCa2 cells at 400 nM after 24 hrs by RNA sequence analysis relative to control; type: functional
Outline: (§1)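 RNA-seq: cells seeded overnight in 60 mm plates (PANC-1 0.35 x 10^6, MIA PaCa-2 1.5 x 10^6 cells/well), then exposed to 400 nM compound for 6 or 24 h against untreated controls. Cell lines mycoplasma-free by RNA-capture ELISA and STR-profiled. Differentially expressed genes called at FDR < 0.1.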

PANC-1 [2] = experiment: Effect on ROBO3 gene expression in human PANC1 cells at 400 nM after 24 hrs by RNA sequence analysis relative to control; type: functional; outline: as §1
MIA PaCa-2 [3] = experiment: Effect on MAPK9 gene expression in human MIAPaCa2 cells at 400 nM after 6 hrs by RNA sequence analysis relative to control; type: functional
MIA PaCa-2 [4] = experiment: Effect on SHANK2 gene expression in human MIAPaCa2 cells at 400 nM after 24 hrs by RNA sequence analysis relative to control; type: functional; outline: as §1
MIA PaCa-2 [5] = experiment: Effect on SHANK2 gene expression in human MIAPaCa2 cells at 400 nM after 6 hrs by RNA sequence analysis relative to control; type: functional; outline: as §1
[6] = Binding affinity to 5'-FAM/3'-TAMRA labeled HSP90B promoter G-quadruplex DNA (unknown origin) assessed as change in melting temperature at 1 uM by FRET assay
Outline: (§2)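 FRET melting with FAM/TAMRA dual-labelled oligonucleotides at 400 nM, annealed at 95 °C for 10 min in 60 mM potassium cacodylate pH 7.4 and slowly cooled. Ligand final 1 μM; solution contains 50 mM K+. Fluorescence read every 0.5 °C over 30–100 °C with 30 s hold, excitation 450–495 nm and emission 515–545 nm. ΔTm from curve fitting, triplicate measurements.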

PANC-1 [7] = experiment: Effect on ULK1 gene expression in human PANC1 cells at 400 nM after 6 hrs by RNA sequence analysis relative to control; type: functional; outline: as §1
PANC-1 [8] = experiment: Effect on mLST8 gene expression in human PANC1 cells at 400 nM after 24 hrs by RNA sequence analysis relative to control; type: functional; outline: as §1
MIA PaCa-2 [9] = experiment: Effect on ROBO3 gene expression in human MIAPaCa2 cells at 400 nM after 24 hrs by RNA sequence analysis relative to control; type: functional; outline: as §1
PANC-1 [10] = experiment: Effect on MAPK9 gene expression in human PANC1 cells at 400 nM after 24 hrs by RNA sequence analysis relative to control; type: functional
PANC-1 [11] = experiment: Effect on TEAD4 gene expression in human PANC1 cells at 400 nM after 6 hrs by RNA sequence analysis relative to control; type: functional; outline: as §1
PANC-1 [12] = experiment: Effect on SHANK2 gene expression in human PANC1 cells at 400 nM after 24 hrs by RNA sequence analysis relative to control; type: functional; outline: as §1
PANC-1 [13] = experiment: Effect on TEAD3 gene expression in human PANC1 cells at 400 nM after 6 hrs by RNA sequence analysis relative to control; type: functional; outline: as §1
MIA PaCa-2 [14] = experiment: Effect on GLI4 gene expression in human MIAPaCa2 cells at 400 nM after 6 hrs by RNA sequence analysis relative to control; type: functional
Outline: (§3)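 PANC-1 (0.35 x 10^6) or MIA PaCa-2 (1.5 x 10^6) cells seeded overnight in 60 mm plates, then exposed to 400 nM compound for 6 or 24 h; untreated cells as controls. Cells were mycoplasma-free and STR-certified. Differential expression by RNA-seq, called at FDR < 0.1.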

MIA PaCa-2 [15] = experiment: Effect on AKT1 gene expression in human MIAPaCa2 cells at 400 nM after 6 hrs by RNA sequence analysis relative to control; type: functional; outline: as §3
MIA PaCa-2 [16] = experiment: Effect on ULK1 gene expression in human MIAPaCa2 cells at 400 nM after 6 hrs by RNA sequence analysis relative to control; type: functional; outline: as §1
PANC-1 [17] = experiment: Effect on PRKCZ gene expression in human PANC1 cells at 400 nM after 6 hrs by RNA sequence analysis relative to control; type: functional; outline: as §1
PANC-1 [18] = experiment: Effect on TEAD4 gene expression in human PANC1 cells at 400 nM after 24 hrs by RNA sequence analysis relative to control; type: functional; outline: as §1
PANC-1 [19] = experiment: Effect on PCK2 gene expression in human PANC1 cells at 400 nM after 24 hrs by RNA sequence analysis relative to control; type: functional
[20] = Binding affinity to 5'-FAM/3'-TAMRA labeled T-loop duplex DNA (unknown origin) assessed as change in melting temperature at 1 uM by FRET assay; outline: as §2
MIA PaCa-2 [21] = experiment: Effect on PIK3R2 gene expression in human MIAPaCa2 cells at 400 nM after 24 hrs by RNA sequence analysis relative to control; type: functional
MIA PaCa-2 [22] = experiment: Effect on PAK1 gene expression in human MIAPaCa2 cells at 400 nM after 24 hrs by RNA sequence analysis relative to control; type: functional
PANC-1 [23] = experiment: Effect on ULK1 gene expression in human PANC1 cells at 400 nM after 24 hrs by RNA sequence analysis relative to control; type: functional; outline: as §1
CAPAN-1 = experiment: Growth inhibition of human Capan1 cells after 96 hrs by SRB assay; type: functional, cell-based; settings: CAPAN-1, 96 h
Outline: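 Cell lines kept at 37 °C, 5% CO2 in medium with 10% FBS and 2 mM L-glutamine. Compound dissolved in water, filter-sterilised, 10 mM stock diluted into media. Growth read by 96 h sulforhodamine B assay, absorbance at 540 nm. IC50 taken from mean absorbance per concentration as % of untreated wells, >3 individual determinations with standard deviations.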

MIA PaCa-2 [24] = experiment: Effect on GLI1 gene expression in human MIAPaCa2 cells at 400 nM after 6 hrs by RNA sequence analysis relative to control; type: functional; outline: as §3
PANC-1 [25] = experiment: Effect on SMO gene expression in human PANC1 cells at 400 nM after 24 hrs by RNA sequence analysis relative to control; type: functional; outline: as §1
MIA PaCa-2 [26] = experiment: Effect on AKT1S1 gene expression in human MIAPaCa2 cells at 400 nM after 6 hrs by RNA sequence analysis relative to control; type: functional; outline: as §3
[27] = Binding affinity to 5'-FAM/3'-TAMRA labeled KRAS21 promoter G-quadruplex DNA (unknown origin) assessed as change in melting temperature at 1 uM by FRET assay
Outline: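 FRET melting of FAM/TAMRA dual-labelled promoter G4 oligonucleotides, 400 nM, annealed at 95 °C for 10 min in 60 mM potassium cacodylate (pH 7.4) then cooled to RT. Ligand at 1 μM in solution with 50 mM K+. Fluorescence (ex 450–495, em 515–545 nm) read every 0.5 °C over 30–100 °C with a 30 sec hold per step. ΔTm from curve fitting; triplicate measurements.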

Homo sapiens = species on record: Homo sapiens; experiment: Binding affinity to 5'-FAM/3'-TAMRA labeled human telomeric F21T G-quadruplex DNA assessed as change in melting temperature at 1 uM by FRET assay; outline: as §2

## O=C1c2ccc3c4c(c(NCCN5CCCC5)cc(c24)C(=O)N1CCCN1CCOCC1)C(=O)N(CCCN1CCOCC1)C3=O
Mus musculus
  Activity: Non-Toxic
MIA PaCa-2 [1]
  log2FC: -0.68
PANC-1 [2]
  log2FC: -0.85
MIA PaCa-2 [3]
  log2FC: -0.09
MIA PaCa-2 [4]
  log2FC: -1.96
MIA PaCa-2 [5]
  log2FC: -1.87
[6]
  ΔTm: 12.7 °C
PANC-1 [7]
  log2FC: 0.19
PANC-1 [8]
  log2FC: -1.72
MIA PaCa-2 [9]
  log2FC: -0.53
PANC-1 [10]
  log2FC: -0.75
PANC-1 [11]
  log2FC: -0.23
PANC-1 [12]
  log2FC: -0.44
PANC-1 [13]
  log2FC: -0.59
MIA PaCa-2 [14]
  log2FC: -1.71
MIA PaCa-2 [15]
  log2FC: -0.2
MIA PaCa-2 [16]
  log2FC: 0.03
PANC-1 [17]
  log2FC: -1.44
PANC-1 [18]
  log2FC: -0.47
PANC-1 [19]
  log2FC: -0.56
[20]
  ΔTm: 0.6 °C
MIA PaCa-2 [21]
  log2FC: -1.14
MIA PaCa-2 [22]
  log2FC: -1.13
PANC-1 [23]
  log2FC: -0.81
CAPAN-1
  IC50: 16 nM
MIA PaCa-2 [24]
  log2FC: -0.61
PANC-1 [25]
  log2FC: -0.82
MIA PaCa-2 [26]
  log2FC: -0.54
[27]
  ΔTm: 11 °C
Homo sapiens
  ΔTm: 11.8 °C
